In brackets after ≈: the same amount, converted by molar mass. Activity calls are given as the source filed them. No cut-off for these calls is given here.
Key:
Plasmodium falciparum = assay: Antiplasmodial activity against Plasmodium falciparum K1 to 20 ug/mL; assay type: functional, organism-based
BC = assay: Cytotoxicity against human BC cells up to 20 ug/mL; assay type: functional, cell-based
[1] = test system: Mycobacterium tuberculosis; assay: Antitubercular activity against Mycobacterium tuberculosis H37Ra; assay type: functional
Method in brief: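 Whole-cell test against the H37Ra strain, with the minimum inhibitory concentration (MIC) read out in µg/mL.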

Pyricularia grisea = assay: Antifungal activity against Magnaporthe grisea up to 50 ug/mL; assay type: functional, organism-based
Vero = assay: Cytotoxicity against African green monkey Vero cells up to 50 ug/mL; assay type: cell-based; conditions: chlorocebus sabaeus
NCI-H187 = assay: Cytotoxicity against human NCI-H-187 cells up to 20 ug/mL; assay type: functional, cell-based
Candida albicans = assay: Antifungal activity against Candida albicans up to 50 ug/mL; assay type: functional, organism-based
KB = assay: Cytotoxicity against human KB cells up to 20 ug/mL; assay type: functional, cell-based

Row | Structure (SMILES) | Activity (Plasmodium falciparum) | Activity (BC) | MIC [1] | Activity (Pyricularia grisea) | Activity (Vero) | Activity (NCI-H187) | Activity (Candida albicans) | Activity (KB)
1 | O=C(/C=C/CCCCCCCCCO)N[C@H]1C[C@@]2(O)C(=O)[C@H]([C@H](O)[C@@H]3O[C@@H]32)[C@H]1O [ISARIOTIN A] | inactive | inactive | 486 µM (≈ 200 µg/mL) | inactive | Not Active | inactive | inactive | inactive
2 | O=C(O)CCCCCCCC/C=C/C(=O)N[C@H]1C[C@@]2(O)C(=O)[C@H]([C@H](O)[C@@H]3O[C@@H]32)[C@H]1O [ISARIOTIN B] | inactive | inactive |  | inactive | Not Active | inactive | inactive | inactive
3 | CCCCCCC/C=C/C(=O)N[C@H]1C[C@@]2(O)C(=O)[C@H]([C@H](O)[C@@H]3O[C@@H]32)[C@H]1O [ISARIOTIN D] | inactive | inactive | 544 µM (≈ 200 µg/mL) | inactive | Not Active | inactive | inactive | inactive
4 | CCCCCC(=O)CCC/C=C/C(=O)N[C@H]1C[C@@]2(O)C(=O)[C@H]([C@H](O)[C@@H]3O[C@@H]32)[C@H]1O [ISARIOTIN C] | inactive | inactive | 488 µM (≈ 200 µg/mL) | inactive | Not Active | inactive | inactive | inactive

Reference: ChEMBL document CHEMBL1141282, “Isariotins A-D, alkaloids from the insect pathogenic fungus Isaria tenuipes BCC 7831” (J Nat Prod, 2007)
